Test results from publication PMC8179362 (Chemical Science, 2021).

Legend:
HEK293 = assay: Cytotoxicity, MTT assay; assay type: cell-based, human; details: 260, 355 and 530 μM, 24 hs
[1] = tested on: K. pneumoniae (5639), VIM-24; assay: Imipenem MIC, broth microdilution, clinical isolate; assay type: cell-based; details: MMTZ at constant 100 mg/L
Procedure, shortened: (§1)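 Clinical Enterobacterales isolates producing MBLs. Carbapenem MIC was determined for the carbapenem alone and in the presence of test compound, and the shift in MIC was assessed. Imipenem was the carbapenem for most strains. Morganellaceae strains were tested with meropenem instead, because of their intrinsic reduced susceptibility to imipenem.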

[2] = target: E. coli cells expressing NDM-1 (Klebsiella pneumoniae, UniProt C7C422); assay type: cell-based
VERO = assay: Cytotoxicity, MTT assay; assay type: cell-based, African green monkey; details: 260, 355 and 530 μM, 24 hs
E. coli (8.68), NDM-1 = assay: Imipenem MIC, broth microdilution, clinical isolate; assay type: cell-based; details: for MIC of imipenem (IMI) + MMTZ: E. coli (8.68), NDM-1, MMTZ at constant 100 mg/L
Procedure, shortened: as §1

[3] = tested on: K. pneumoniae (6907), VIM-2; assay: as above; assay type: cell-based; details: MMTZ at constant 100 mg/L
Procedure, shortened: as §1

[4] = tested on: Enterobacter spp. (42713), IMP; assay: as above; assay type: cell-based; details: for MIC of imipenem (IMI) + MMTZ: Enterobacter spp. (42713), IMP, MMTZ at constant 100 mg/L
Procedure, shortened: as §1

L929 = assay: Cytotoxicity, MTT assay; assay type: cell-based, mouse; details: 260, 355 and 530 μM, 24 hs
NDM-1 = NDM-1 (Klebsiella pneumoniae, UniProt C7C422); assay: Imipenem hydrolysis by purified NDM-1, competitive inhibition model; assay type: biochemical; details: for Fold more active against NDM-1 than its enantiomer / Fold more potent NDM-1 inhibitor than L-BTZ-1: ratio of Ki values
[5] = tested on: K. pneumoniae (1.37), NDM; assay: Imipenem MIC, broth microdilution, clinical isolate; assay type: cell-based; details: MMTZ at constant 100 mg/L
Procedure, shortened: as §1

VIM-2 = VIM-2 (Escherichia coli, UniProt Q5U7L7); assay: Imipenem hydrolysis by purified VIM-2, competitive inhibition model; assay type: biochemical
IMP-1 = IMP-1 (Serratia marcescens, UniProt P52699); assay: Imipenem hydrolysis by purified IMP-1, competitive inhibition model; assay type: biochemical
[6] = tested on: K. aerogenes (6915), VIM-2; assay: Imipenem MIC, broth microdilution, clinical isolate; assay type: cell-based; details: MMTZ at constant 100 mg/L
Procedure, shortened: as §1

[7] = tested on: clinical isolates producing MBLs; assay: Antimicrobial susceptibility testing, statements on the whole panel; assay type: cell-based; details: MMTZ at constant 100 mg/L, Enterobacterales clinical isolates
Procedure, shortened: as §1

[8] = Chemical stability in PBS; assay type: physicochemical; details: PBS pH 7.2, 27 °C
[9] = tested on: P. mirabilis (UNC KPC 170), IMP; assay: Carbapenem; assay type: cell-based; details: tested using meropenem (footnote a)
Procedure, shortened: as §1

[10] = tested on: K. pneumoniae (LC 82), IMP-13; assay: Imipenem MIC, broth microdilution, clinical isolate; assay type: cell-based; details: MMTZ at constant 100 mg/L
Procedure, shortened: as §1

Sequence of IMP-1 (P52699 19-246, looked up, species assumed): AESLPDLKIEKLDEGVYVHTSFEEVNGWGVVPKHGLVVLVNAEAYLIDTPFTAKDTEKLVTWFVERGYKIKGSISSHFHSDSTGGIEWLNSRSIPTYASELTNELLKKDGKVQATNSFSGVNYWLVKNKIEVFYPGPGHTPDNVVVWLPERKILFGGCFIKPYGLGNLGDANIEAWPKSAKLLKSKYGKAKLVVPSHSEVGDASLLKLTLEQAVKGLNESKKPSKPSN
Sequence of NDM-1 (C7C422 29-270, looked up, species assumed): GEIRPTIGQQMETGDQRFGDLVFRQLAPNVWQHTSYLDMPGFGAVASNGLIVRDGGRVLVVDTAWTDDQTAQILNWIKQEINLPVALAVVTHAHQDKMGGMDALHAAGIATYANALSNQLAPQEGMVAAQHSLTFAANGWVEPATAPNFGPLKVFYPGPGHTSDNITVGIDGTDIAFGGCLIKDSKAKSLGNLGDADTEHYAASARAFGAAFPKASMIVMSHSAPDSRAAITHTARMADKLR
Sequence of E. coli cells expressing NDM-1 (C7C422 29-270, looked up): as the sequence (C7C422 29-270, looked up, species assumed) above

SMILES	MIC of imipenem (IMI) + MMTZ [1] [µg/mL]	IC50 [2] [nM]	MIC of imipenem (IMI) + MMTZ (E. coli (8.68), NDM-1) [µg/mL]	MIC of imipenem (IMI) + MMTZ [3] [µg/mL]	MIC of imipenem (IMI) + MMTZ [4] [µg/mL]	Ki (NDM-1) [nM]	MIC of imipenem (IMI) + MMTZ [5] [µg/mL]	Ki (VIM-2) [nM]	Ki (IMP-1) [nM]	MIC of imipenem (IMI) + MMTZ [6] [µg/mL]	also measured
CCOC(=O)[C@@]1(CS)N[C@@H](C(=O)O)CS1 [D-anti-1a, (2R,4S)-2-(ethoxycarbonyl)-2-(mercaptomethyl)thiazolidine-4-carboxylic acid]	4	64000 ± 5000	16	2	8	2500 ± 500	8	390 ± 40	1300 ± 100	2	Cytotoxicity (cell viability) (HEK293): induced a decline in cell viability percentages in almost all conditions; Cytotoxicity (cell viability) (VERO): induced a decline in cell viability percentages in almost all conditions; Cytotoxicity (cell viability) (L929): induced a decline in cell viability percentages in almost all conditions
CCOC(=O)[C@@]1(CS)N[C@@H](C(=O)O)C(C)(C)S1 [D-anti-1b, (2R,4S)-2-(Ethoxycarbonyl)-2-(mercaptomethyl)-5,5-dimethylthiazolidine-4-carboxylic acid]	1	210000 ± 10000	16	1	8	3100 ± 300	8	900 ± 100	930 ± 80	2	Reduction in MIC values of imipenem [7]: up to 16 fold; Degradation in PBS by LCMS ([8]; 6 h): did not hydrolyse to penicillamine and the main degradation product was the disulphide derivative; Intact MMTZ remaining ([8]; after 6 hours): 88%
CCOC(=O)[C@]1(CS)N[C@@H](C(=O)O)C(C)(C)S1 [D-syn-1b, (2S,4S)-2-(Ethoxycarbonyl)-2-(mercaptomethyl)-5,5-dimethylthiazolidine-4-carboxylic acid]	8		32	4	8		8	1900 ± 100	2000 ± 200	4	Fold more active against NDM-1 than its enantiomer (NDM-1): 13 fold; Fold more potent NDM-1 inhibitor than L-BTZ-1 (NDM-1): 12 fold
C[C@@H](O)[C@H]1C(=O)N2C(C(=O)O)=C(SCCN=CN)C[C@H]12 [IMI, imipenem, reference compound]											MIC (E. coli (8.68), NDM-1; Escherichia coli, read-out: MIC of imipenem (IMI) alone): 64 µg/mL; MIC ([4]; Enterobacter, read-out: MIC of imipenem (IMI) alone): 16 µg/mL; MIC of carbapenem alone (column IMI) [9]: 16 µg/mL
CCOC(=O)[C@]1(CS)N[C@H](C(=O)O)CS1 [L-anti-1a, (2S,4R)-2-(ethoxycarbonyl)-2-(mercaptomethyl)thiazolidine-4-carboxylic acid]	8	54000 ± 4000		2	16	5200 ± 700	8	380 ± 50	1000 ± 200	4	Cytotoxicity (cell viability) (HEK293): more selectively toxic towards the HEK293 cell line; MIC of imipenem (IMI) + MMTZ [10]: 0.5 µg/mL
CCOC(=O)[C@]1(CS)N[C@H](C(=O)O)C(C)(C)S1 [L-anti-1b, (2S,4R)-2-(Ethoxycarbonyl)-2-(mercaptomethyl)-5,5-dimethylthiazolidine-4-carboxylic acid]	4	160000 ± 10000	16	1	8	440 ± 60	8	750 ± 90	460 ± 50	2	Fold more active against NDM-1 than its enantiomer (NDM-1): 7 fold; Fold more potent NDM-1 inhibitor than L-BTZ-1 (NDM-1): 12 fold
CCOC(=O)[C@@]1(CS)N[C@H](C(=O)O)C(C)(C)S1 [L-syn-1b, (2R,4R)-2-(Ethoxycarbonyl)-2-(mercaptomethyl)-5,5-dimethylthiazolidine-4-carboxylic acid]	8	230000 ± 30000	32	4	16	8000 ± 1000		3600 ± 400	6000 ± 600	4	MIC of imipenem (IMI) + MMTZ [10]: 1 µg/mL
